Reference: ChEMBL document CHEMBL1123881, “Synthesis and antiarrhythmic activity of new 3-[2-(omega-aminoalkoxy)phenoxy]-4-phenyl-3-buten-2-ones and related compounds” (J Med Chem, 1987)
In brackets after ≈: the same amount, converted by molar mass.

What was measured:
[1] = test system: Canis familiaris; assay: The compound was tested for antiarrhythmic activity in infarcted conscious dog through iv; format: functional; conditions: Canis lupus familiaris, Heart
Method in brief: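 Beagle dogs of both sexes, 10-14 kg, coronary ligature under pentobarbital (30 mg/kg iv) with artificial ventilation. Next day, dogs without spontaneous arrhythmia get epinephrine 2-10 µg/kg iv (ear vein). Compound then given iv. ECG at 5-180 min, with epinephrine re-challenge at each time. Maximal ectopic beats/min counted before and after each dose, in 2-4 dogs.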

[2] = test system: Canis familiaris; assay: Antiarrhythmic activity ( protection against epinephrine induced ventricular fibrillation ) in post infarcted conscious dog administered iv.; format: functional; conditions: Canis lupus familiaris, Heart
[3] = organism: Mus musculus; assay: The compound was tested for effective concentration (intradermal injection) that caused local anesthesia in 50% of mice by tail-clip method; format: functional, organism-based
Method in brief: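 Tail-clip test in albino CF1 mice of both sexes, 18-20 g. Intradermal tail injection of 0.1 mL/mouse about 1 cm from the root.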

[4] = test system: Mus musculus; assay: Antiarrhythmic activity ( protection against aconitine induced initial arrhythmia ) in anesthetized mouse administered perorally; format: functional; conditions: Heart, po
Method in brief: (§1)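 Albino CF1 mice of both sexes, 20-22 g, pentobarbital-anesthetized (60 mg/kg ip), lead II ECG. Dosing iv (caudal vein) 2 min or orally 60 min before aconitine infusion, 8 µg/mL at 0.32 mL/min for 3 min. ECG read every 10 s. Endpoint is time to initial arrhythmia and to ventricular tachycardia. Ten mice per dose; probit analysis.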

[5] = test system: Mus musculus; assay: Antiarrhythmic activity ( protection against aconitine induced initial arrhythmia ) in anesthetized mouse administered through iv.; format: functional; conditions: Heart; method in brief: as §1
[6] = test system: Mus musculus; assay: Antiarrhythmic activity ( protection against aconitine induced ventricular tachycardia) in anesthetized mouse administered perorally; format: functional; conditions: Heart, po; method in brief: as §1
[7] = test system: Mus musculus; assay: Antiarrhythmic activity ( protection against aconitine induced ventricular tachycardia) in anesthetized mouse administered through iv.; format: functional; conditions: Heart; method in brief: as §1
[8] = The compound was tested for acute toxicity when given intraperitoneally in mouse.; format: organism-based; conditions: in vivo, ip
Method in brief: (§2)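 Albino CF1 mice of both sexes, 18-20 g, dosed intraperitoneally; survivors observed for 1 week; ten mice per dose. LD50 derived by probit method, confidence limits at p = 0.05.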

[9] = organism: Oryctolagus cuniculus; assay: Tested in vitro for antiarrhythmic activity in isolated rabbit atria; format: functional; conditions: Heart
Method in brief: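 Atria from New Zealand rabbits in oxygenated Ringer-Locke at 29 °C, paced with 10-ms, 10-V rectangular pulses at rising frequency to find the maximum driven frequency. This was remeasured before and 10, 15 and 20 min after drug addition. Dose-response curves on the same tissue, repeated 3-5 times. EC values by probit.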

[10] = test system: Rattus norvegicus; assay: The compound was tested for activity on heart rate in anesthetized rat when induced through femoral vein (iv) at dose of 1 mg/kg; format: functional
Method in brief: (§3)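 Heart rate in anesthetized rats, given iv (femoral vein) or into the portal vein. Rate recorded a few seconds before drug administration.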

[11] = test system: Rattus norvegicus; assay: The compound was tested for activity on heart rate in anesthetized rat when induced through portal vein (ipv) at dose of 1 mg/kg; format: functional; method in brief: as §3
[12] = test system: Rattus norvegicus; assay: The compound was tested for blood electrolyte K+ in rat serum when induced through femoral vein (iv) at dose of 5 mg/kg; format: functional
Method in brief: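 Sprague-Dawley rats of both sexes, 140-150 g. Serum K+ measured by flame photometry 1 h after iv dosing. Five rats per dose.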

[13] = test system: Rattus norvegicus; assay: Antiarrhythmic activity ( protection against CaCl2 induced ventricular fibrillation ) in conscious rat administered intravenously; format: functional; conditions: Heart, iv
Method in brief: (§4)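 Sprague-Dawley albino rats, 180-200 g, conscious or urethane-anesthetized (2.8 g/kg sc). Compound given via caudal or portal vein 2 min, or orally 60 min, before rapid iv 8% CaCl2 at 1 mL/kg. Lead II ECG monitored for fibrillation within 10 min. Five to ten rats per dose.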

[14] = test system: Rattus norvegicus; assay: Antiarrhythmic activity ( protection against CaCl2 induced ventricular fibrillation ) in conscious rat administered orally (po); format: functional; conditions: Heart; method in brief: as §4
[15] = test system: Rattus norvegicus; assay: Antiarrhythmic activity (protection against CaCl2 induced ventricular fibrillation) in anesthetized rat administered through portal vein (ipv); format: functional; conditions: Heart; method in brief: as §4
[16] = test system: Rattus norvegicus; assay: The compound was tested for antiarrhythmic activity ( protection against CaCl2 induced ventricular fibrillation ) in anesthetized rat.; format: functional; conditions: Heart; method in brief: as §4
[17] = The compound was tested for acute toxicity when given intravenously in rat; format: organism-based; conditions: in vivo, iv
Method in brief: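 Sprague-Dawley rats of both sexes, 120-140 g, dosed intravenously; survivors observed for 1 week. LD50 derived by probit method, confidence limits at p = 0.05.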

[18] = test system: Rattus norvegicus; assay: Antiarrhythmic activity ( protection against CaCl2 induced ventricular fibrillation ) in anesthetized rat administered intravenously; format: functional; conditions: Heart, iv; method in brief: as §4
[19] = The compound was tested for acute toxicity when given intraperitoneally in mouse; format: organism-based; conditions: in vivo, ip; method in brief: as §2

| SMILES | LD50 [8] | EC30 [9] | LD50 [17] | ED50 [18] | further results |
| --- | --- | --- | --- | --- | --- |
| CCN(CC)CCCOc1ccccc1O/C(=C/c1ccccc1)C(C)=O | 95 mg/kg | 0.41 µg/mL (≈ 1.12 µM) | 11.1 mg/kg |  | ED50 [1]: 1 mg/kg; ED50 [2]: 1 mg/kg; EC50 [3]: 0.0099 µg/mL (≈ 0.0269 µM); ED50 [4]: 82 mg/kg; ED50 [5]: 4.3 mg/kg; ED50 [6]: 83 mg/kg; ED50 [7]: 4.9 mg/kg; Activity [10]: -6%; Activity [11]: 4%; Activity [12]: -8%; ED50 [13]: 0.3 mg/kg; ED50 [14]: 35 mg/kg; ED50 [15]: 0.6 mg/kg; ED50 [16]: 0.18 mg/kg |
| CC(=O)/C(=C\c1ccccc1)Oc1cc(Cl)ccc1OCCN1CCCCC1 | 185 mg/kg | 3 µg/mL (≈ 7.5 µM) |  | 0.9 mg/kg |  |
| CCN(CC)CCOc1ccccc1OCC(C)O (stereo unspecified) |  | 15 µg/mL (≈ 56.1 µM) |  | 7.1 mg/kg | LD50 [19]: 187 mg/kg |
| CCN(CC)CCOc1ccccc1OCC(C)=O |  | 15 µg/mL (≈ 56.5 µM) |  | 7 mg/kg | LD50 [19]: 125 mg/kg |
| CC(=O)/C(=C\c1ccccc1)Oc1ccccc1OCCN1CCCC1 |  | 3 µg/mL (≈ 8.54 µM) |  | 1 mg/kg | LD50 [19]: 45 mg/kg |
| CCN(CC)CCOc1ccccc1O/C(=C/c1ccccc1)C(C)O (stereo unspecified) | 110 mg/kg | 1.9 µg/mL (≈ 5.34 µM) |  | 1.5 mg/kg |  |
| CCN(CC)CCOc1ccccc1O/C(=C/c1ccccc1)C(=O)c1ccccc1 |  | 2.8 µg/mL (≈ 6.74 µM) |  |  | LD50 [19]: 125 mg/kg |
| CC(=O)/C(=C\c1ccccc1)Oc1ccccc1OCCCN(C(C)C)C(C)C | 60 mg/kg | 0.32 µg/mL (≈ 0.809 µM) | 11.4 mg/kg | 0.1 mg/kg |  |
| CC(=O)/C(=C\c1ccccc1)Oc1ccc(OCC(O)CNC(C)(C)C)cc1 (stereo unspecified) |  | 2.8 µg/mL (≈ 7.3 µM) |  | 3.5 mg/kg |  |
| CC(=O)/C(=C\c1ccccc1)Oc1ccccc1OCCCN(C)C | 110 mg/kg | 3 µg/mL (≈ 8.84 µM) | 13.5 mg/kg |  |  |
| CC(=O)/C(=C\c1ccccc1)Oc1ccccc1OCCCN1CCN(C)CC1 | 125 mg/kg | 1.3 µg/mL (≈ 3.3 µM) | 23.9 mg/kg |  |  |
| CC(=O)/C(=C\c1ccccc1)Oc1ccccc1OCCN1CCOCC1 | 180 mg/kg | 6 µg/mL (≈ 16.3 µM) | 30 mg/kg | 5 mg/kg |  |
| CC(=O)/C(=C\c1ccccc1)Oc1ccccc1OCC(C)N(C)C (stereo unspecified) | 45 mg/kg | 2 µg/mL (≈ 5.89 µM) |  | 0.9 mg/kg |  |
| CC(=O)/C(=C\c1ccccc1)Oc1ccccc1OCCCNC(C)(C)C | 63 mg/kg | 2.3 µg/mL (≈ 6.26 µM) | 12.5 mg/kg |  |  |
